This is an account of results in ChEMBL document CHEMBL3588858, “Peptidomimetic β-Secretase Inhibitors Comprising a Sequence of Amyloid-β Peptide for Alzheimer's Disease” (J Med Chem, 2015).

One series is filed under the species Homo sapiens. In words: Selectivity ratio of Ki(app) for human recombinant BACE2 to Ki for human recombinant BACE1.
Series [1] relates to Serum. Briefly: Metabolic stability in female mouse serum at 0.53 mg/kg, iv by HPLC-FLU analysis. The class given is ADME, organism-based. As to conditions: in vivo. In short, it runs like this: (§1)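 Female mice (8–12 weeks, 22–37 g) and male Wistar rats (8–12 weeks, 182–201 g) were fasted 24 h, then dosed iv at 0.53 mg/kg in PBS, in triplicate. Animals were sacrificed at 0.5, 1 and 2 h under pentobarbital. Blood was taken by cardiac puncture and brains perfused with chilled saline. Serum was acetonitrile-precipitated. Whole mouse brain, or rat cortex and hippocampus, was homogenized with an internal standard, HPLC-purified, then analysed by HPLC-FLU and ESI LC-MS.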

The nature of series [2]: Half life in human serum by HPLC-FLU analysis. The class given is ADME, cell-free. The method in brief: (§2)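 Peptide solution (50 µM in PBS, 2% DMSO) was mixed 1:4 with human serum or 10% mouse brain homogenate (PBS, 0.5% Triton X-100) and incubated at 37 °C for varying times. Reactions were stopped with acetonitrile and proteins spun out. Intact peptide was quantified by HPLC-FLU against per-compound calibration curves, following decay to about 50%. t1/2 was interpolated from a monophasic model fit; n = 3.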

Series [3] in a line: Cytotoxicity against human Caco2 cells assessed as cell viability at 25 to 50 uM after 4 to 24 hrs by MTS assay. The series is classed as cell-based. As to conditions: Caco-2 cells, read-out: Activity. In short, it runs like this: (§3)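 Confluent Caco-2 cells (passage 26 to 41, grown in high-glucose DMEM with 10% FBS and 1% non-essential amino acids) exposed to test compounds from 2.5 nM to 50 µM in DMEM with 0.5% FBS for 4 h or 24 h. Medium replaced by MTS, 4 h at 37 °C, absorbance read at 490 nm. Viability given as % of cells in 0.5% FBS DMEM.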

The test system of series [4] is Serum. In words: Metabolic stability in Wistar rat serum at 0.53 mg/kg, iv after 2 hrs by HPLC-FLU analysis. The class given is ADME, organism-based. As to conditions: in vivo. The method in brief:
as §1

A further series has as its system Caco-2. In words: Cytotoxicity against human Caco2 cells assessed as cell viability at 25 to 50 uM after 24 hrs by MTS assay. The class given is cell-based. The settings on record: caco-2, 24 h. The method in brief: as §3
For orientation: Tetrazolium dyes change colour on reduction, which living cells bring about.

Series [5] has as its system Cortex. In words: Metabolic stability in Wistar rat brain cortex at 0.53 mg/kg, iv after 2 hrs by HPLC-FLU analysis. The class given is ADME, organism-based. The settings on record: in vivo. In short, it runs like this: as §1
The nature of series [6]: Half life in mouse brain by HPLC-FLU analysis. The series is classed as ADME, tissue-based. In short, it runs like this:
as §2

Series [7] deals with Brain. In words: Retention time of the compound in female mouse brain at 0.53 mg/kg, iv by HPLC-FLU analysis. The series is classed as ADME, organism-based. As to conditions: in vivo. In short, it runs like this:
as §1

Series [8] can be described thus: Drug uptake in female mouse brain at 0.53 mg/kg, iv up to 1 hr by HPLC-FLU analysis. The class given is ADME, organism-based. The settings on record: read-out: Drug uptake. The method in brief:
as §1

Series [9] deals with Brain. In words: Retention time of the compound in female mouse brain treated with 0.53 mg/kg, iv (3S,6S,9S,12S,15S,18S,21R,23S,24S,27S,30S,33S)-33-acetamido-15-benzyl-3-carbamoyl-6-(2-carboxyethyl)-27-(carboxymethyl)-23-hydroxy-12-(4-hydroxybenzyl)-24,30-diisobutyl-18-isopropyl-9,21-dimethyl-5,8,11,14,17,20,26,29,32-nonaoxo-4,7,10,13,16,19,25,28,31-nonaazahexatriacontane-1,36-dioic acid by HPLC-FLU analysis. As to conditions: in vivo. The class given is ADME, organism-based. The method in brief: as §1

Series [10] relates to Brain. In words: Drug formation in female mouse brain treated with 0.53 mg/kg, iv (3S,6S,9S,12S,15S,18S,21R,23S,24S,27S,30S,33S)-33-acetamido-15-benzyl-3-carbamoyl-6-(2-carboxyethyl)-27-(carboxymethyl)-23-hydroxy-12-(4-hydroxybenzyl)-24,30-diisobutyl-18-isopropyl-9,21-dimethyl-5,8,11,14,17,20,26,29,32-nonaoxo-4,7,10,13,16,19,25,28,31-nonaazahexatriacontane-1,36-dioic acid measured up to 2 hrs by HPLC-FLU/LC-MS …. The settings on record: in vivo. The series is classed as ADME, organism-based.

For series [11], the system named is Serum. In words: Drug formation in Wistar rat serum treated with 0.53 mg/kg, iv (3S,6S,9S,12S,15S,18S,21R,23S,24S,27S,30S,33S)-33-acetamido-15-benzyl-3-carbamoyl-6-(2-carboxyethyl)-27-(carboxymethyl)-23-hydroxy-12-(4-hydroxybenzyl)-24,30-diisobutyl-18-isopropyl-9,21-dimethyl-5,8,11,14,17,20,26,29,32-nonaoxo-4,7,10,13,16,19,25,28,31-nonaazahexatriacontane-1,36-dioic acid measured after 2 hrs by HPLC-FLU/LC-MS …. As to conditions: in vivo. The series is classed as ADME, organism-based.

Series [12] deals with Cortex. In words: Drug formation in Wistar rat brain cortex treated with 0.53 mg/kg, iv (3S,6S,9S,12S,15S,18S,21R,23S,24S,27S,30S,33S)-33-acetamido-15-benzyl-3-carbamoyl-6-(2-carboxyethyl)-27-(carboxymethyl)-23-hydroxy-12-(4-hydroxybenzyl)-24,30-diisobutyl-18-isopropyl-9,21-dimethyl-5,8,11,14,17,20,26,29,32-nonaoxo-4,7,10,13,16,19,25,28,31-nonaazahexatriacontane-1,36-dioic acid measured after 2 hrs by …. The series is classed as ADME, organism-based. The settings on record: in vivo.

Numbered stars: 1 amine (or outer) side, 2 acyl side, 3 side chain; on linkers, the order of the positions; unused ones are H or OH. Square brackets hold non-standard residues; d marks the D form. Peptide text beside a SMILES is read from it. LeuΨ(S-CHOHCH2)Ala = CC(C)C[C@H](N[*:1])[C@@H](O)C[C@@H](C)C(=O)[*:2] Bounds are passed on as bounds.

As for `CC(=O)N[C@@H](CCC(=O)O)C(=O)N[C@@H](CC(C)C)C(=O)N[C@@H](CC(=O)O)C(=O)N[C@@H](CC(C)C)[C@@H](O)C[C@@H](C)C(=O)N[C@H](C(=O)N[C@@H](Cc1ccccc1)C(=O)N[C@@H](Cc1ccc(O)cc1)C(=O)N[C@@H](C)C(=O)N[C@@H](CCC(=O)O)C(=O)N[C@@H](CC(=O)O)C(N)=O)C(C)C` (Ac-ELD[LeuΨ(S-CHOHCH2)Ala]VFYAED-NH2), the Ratio in the series listed under Homo sapiens is 9.2. Also, the results for the Stability result in the series with Serum [1], in the series with Serum [4] and in the series on Cortex [5] were “Unstable”, “Stable” and “Unstable”, respectively. Also, the half-life – broadly, the time in which the quantity being followed falls by half – in series [2] was 6 h; in [6], 3.43 h. Further, the viability at 50 µM in series [3] is more than 80%. The Activity entry in the series with Caco-2 is “Non-toxic”. Besides, the Retention_time in the series with Brain [7] was 23.6 min.

Regarding `CC(C)C[C@H](NC(=O)[C@@H](N)CCC(=O)O)C(=O)N[C@@H](CC(=O)O)C(=O)N[C@@H](CC(C)C)[C@@H](O)C[C@@H](C)C(=O)N[C@H](C(=O)N[C@@H](CCC(=O)O)C(=O)N[C@@H](Cc1ccccc1)C(=O)O)C(C)C` (H-ELD[LeuΨ(S-CHOHCH2)Ala]VEF-OH), the half-life in [2] was 2.2 h; in [6] it was 5.8 h. In series [3], the viability at 50 µM is more than 80%. Also, the Activity result with Caco-2 is “Non-toxic”.

Regarding `CC(C)C[C@H](NC(=O)[C@@H](N)CCC(=O)O)C(=O)N[C@@H](CC(=O)O)C(=O)N[C@@H](CC(C)C)[C@@H](O)C[C@@H](C)C(=O)N[C@H](C(=O)N[C@@H](Cc1ccccc1)C(=O)N[C@@H](Cc1ccccc1)C(=O)N[C@@H](C)C(=O)N[C@@H](CCC(=O)O)C(=O)N[C@@H](CC(=O)O)C(N)=O)C(C)C` (H-ELD[LeuΨ(S-CHOHCH2)Ala]VFFAED-NH2), the Ratio in the series listed under Homo sapiens amounted to 3.7. For the same compound, the viability at 50 µM in series [3] is more than 80%. Besides, in the series with Caco-2, the Activity entry is “Non-toxic”.

Take `CC(C)C[C@H](NC(=O)[C@@H](N)CCC(=O)O)C(=O)N[C@@H](CC(=O)O)C(=O)N[C@@H](CC(C)C)[C@@H](O)C[C@@H](C)C(=O)N[C@H](C(=O)N[C@@H](Cc1ccccc1)C(=O)N[C@@H](Cc1ccc(O)cc1)C(=O)N[C@@H](C)C(=O)N[C@@H](CCC(=O)O)C(=O)N[C@@H](CC(=O)O)C(N)=O)C(C)C` (H-ELD[LeuΨ(S-CHOHCH2)Ala]VFYAED-NH2): the Ratio in the series listed under Homo sapiens was 7.5. Besides, the half-life was 2.1 h in series [2] and 2.3 h in [6]. Besides, the viability at up to 50 µM in series [3] was more than 80%. The Activity result in the series with Caco-2 is listed as “Non-toxic”.

With `CC(C)C[C@H](NC(=O)[C@@H](N)CCC(=O)O)C(=O)N[C@@H](CC(=O)O)C(=O)N[C@@H](CC(C)C)[C@@H](O)C[C@@H](C)C(=O)N[C@H](C(=O)N[C@@H](Cc1ccccc1)C(=O)N[C@@H](Cc1ccc(O)cc1)C(=O)N[C@@H](C)C(=O)N[C@@H](CCC(=O)O)C(=O)N[C@@H](CC(=O)O)C(=O)O)C(C)C` (H-ELD[LeuΨ(S-CHOHCH2)Ala]VFYAED-OH), the concentration at 1 h in series [8] stood at 20 nM. Also, the Ratio in the series listed under Homo sapiens was found to be 7.5. In the series with Brain [9], this compound showed a Retention_time of 22.9 min. The half-life was 3 h in [2] and 6 h in [6]. Also, the Drug metabolism entry in the series with Brain [10], in the series on Serum [11] and in the series on Cortex [12] was “metabolite_detected” each time.
